Most compounds without a hit are left out; they make up all but 1.8% or so of the library.
MC4R ag barr: MC4R agonists recruiting beta-arrestin, primary screen, cell-based, luminescence, agonist arm of biased-ligand search. AID 540308, 2011. U2OS MC4R beta-arrestin complementation; percent of melanotan II response, DMSO zero. activation, % at 8.9 µM. actives 0.98% (n = 360,000). Melanocortin receptor 4 (Homo sapiens), P32245;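 active = activation above a per-plate cutoff, the mean activation of sample wells on that plate plus 3 SD, cut at about 8% in these data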
MC4R antag cAMP: MC4R antagonists of cAMP signaling, primary screen, cell-based, TR-FRET, antagonist arm of biased-ligand search | inhibition, % at 6.5 µM | actives 0.48% (n = 360,000) | Melanocortin receptor 4 (Homo sapiens), P32245 | MC4R-expressing cells, MTII-stimulated cAMP, LANCE TR-FRET;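 active = inhibition above its plate's cutoff, the mean of tested wells on that plate plus 3 SD, cut at about 29% in these data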
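Test system: U2OS cells stably expressing human melanocortin 4 receptor (MC4R); also added: Melanotan II challenge; compound: 6.5 µM single dose; timing: 30-min compound preincubation, 1-h Melanotan II challenge, 1-h detection, room temperature; signal: Eu-cAMP/anti-cAMP TR-FRET, emission 671 nm; repeats: one well per compound, no replicates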
NTR1 ag: agonists of human NTR1, primary screen, imaging, U2OS cells, beta-arrestin-GFP, high content. AID 493036, 2011. activation, % at 20 µM. Neurotensin receptor type 1 (Homo sapiens), P30989. NTR1-U2OS beta-arrestin-GFP spot imaging, agonist mode. actives 0.17% (n = 330,000);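 active = activation at or above 40% of the spot to cytoplasm intensity ratio, with at least 20 cells analyzed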
Target sequence (P30989 whole entry, looked up): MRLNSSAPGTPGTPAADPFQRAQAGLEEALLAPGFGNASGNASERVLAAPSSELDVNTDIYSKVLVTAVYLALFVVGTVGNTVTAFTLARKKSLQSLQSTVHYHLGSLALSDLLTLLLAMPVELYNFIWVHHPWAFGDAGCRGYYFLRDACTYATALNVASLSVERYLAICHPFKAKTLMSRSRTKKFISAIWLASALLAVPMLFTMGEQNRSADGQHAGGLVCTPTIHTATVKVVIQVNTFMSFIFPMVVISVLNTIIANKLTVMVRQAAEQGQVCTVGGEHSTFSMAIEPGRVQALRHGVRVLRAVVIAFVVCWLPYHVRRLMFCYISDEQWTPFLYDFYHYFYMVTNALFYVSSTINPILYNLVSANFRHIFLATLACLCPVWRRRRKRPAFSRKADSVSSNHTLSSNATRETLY
AI-2 QS mod: Vibrio harveyi AI-2 quorum sensing modulators, primary screen, JMH597 strain, luminescence/OD600 ratio. Vibrio harveyi JMH597 AI-2 luminescence/OD600 ratio, 9 h; stronger effect = lower value; strain lacks LuxN and CqsS sensors; 0 = neutral-control median. activity change, % at 7.5 µM. actives 0.4% (n = 300,000); in the data active = activity change below about -75%, passing the limit was not always enough;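 note: luminescence divided by OD600 gain over 9 h not by final OD600 alone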
cAMP nonselect: nonselective cAMP signaling inhibitors, parental cells, counter-screen for MC4R biased antagonist project, cell-based, TR-FRET, U2OS, forskolin, triplicate; LANCE TR-FRET; actives 26% (n = 1,600); shares compounds with MC4R antag cAMP; inhibition, % at 6.5 µM;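 active = mean inhibition over triplicates above the low-control well mean plus 3 SD, set per campaign, cut at about 13% in these data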;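 note: signal is single emission at 671 nm which falls as cellular cAMP rises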
MC4R cAMP antag: MC4R cAMP antagonists, retest, confirmation, cell-based, TR-FRET; shares compounds with MC4R antag cAMP; actives 27% (n = 1,600); inhibition, % at 6.5 µM; MC4R-expressing cells, MTII-stimulated cAMP; in the data active = inhibition above about 29%
Numbers stand for hits; . = inactive; / = not tested or not shown; + = active, no number.

SMILES	MC4R ag barr	MC4R antag cAMP	NTR1 ag	AI-2 QS mod	cAMP nonselect	MC4R cAMP antag
Brc1ccsc1-c1csc(-c2ccncc2)n1	.	34	.	.	.	.
O=C(O)c1cc(-c2ccc(Br)s2)nc2ccccc12	.	+	.	.	185	+
CC1(N=Cc2cc(Cl)ccc2O)COP(=O)(NC2CCCC2)OC1 (stereo not given)	.	.	/	/	/	/
CCOCCCNC(=O)c1cc(-c2ccc(Br)s2)nc2ccccc12	.	37	.	.	33	63
CC(C)CNC(=O)COC(=O)c1c2c(nc3ccccc13)/C(=C\c1cccs1)CC2	.	29.3	/	/	.	.
Cc1cc2oc(=O)cc(CN3CCCCC3C)c2cc1C(C)C (stereo not given)	.	.	.	.	/	/
CCN(CC)CCn1c2c(c(SCC(=O)Nc3ccccc3Cl)nc1=O)CCC2	.	.	.	.	/	/
CC(C)(C)Nc1nc(Cl)nc(N(C#N)CN2C(=O)c3ccccc3S2(=O)=O)n1	.	35	.	.	25	51
O=C(O)CCn1c(=O)n(CCC(=O)O)c(=O)n(CCC(=O)O)c1=O	.	28.6	.	.	.	.
Cc1cc(C)c(C(=O)Cn2nc(C(=O)O)c3ccccc3c2=O)cc1C	.	.	.	.	/	/
O=C(/C=C/c1ccco1)OCC1CCCN2CCCCC12 (stereo not given)	.	31	.	.	.	.
COC(=O)c1ccc(N2CCN(C)CC2)c(NC(=O)c2sc3ccccc3c2Cl)c1	.	31	/	.	.	.
COc1cc(-c2nc3ccc4ccccc4c3c3c2CCC3)cc(OC)c1OC	.	32	.	.	.	31
Cc1cc(C)cc(C(=O)N2CCCCC2)c1	.	.	/	/	/	/
C=CCNC(=O)c1ccc([N+](=O)[O-])c(Cl)c1	.	.	.	.	/	/
O=C(COn1nnc2ccc(Cl)cc21)Nc1ccc(F)cc1	.	.	.	.	/	/
CCOC(=O)C1(N(CC)CC)Sc2cc(C)ccc2NC1=O (stereo not given)	.	.	.	.	/	/
Cc1cccc(NC(=O)CCN2C(=O)c3cccc([N+](=O)[O-])c3C2=O)c1	.	31.4	.	.	16.1	28.7
CCN(CC)CCNC(=O)c1cc(-c2ccc(Br)s2)nc2ccccc12	.	33	.	.	.	.
CCC(=O)c1ccc(OCC(=O)Nc2cccc(S(=O)(=O)N3CCCCCC3)c2)cc1	.	.	.	/	/	/
CCN(C(=O)c1ccc(N2CC3CC(C2)c2cccc(=O)n2C3)c(NC(=O)c2ccncc2)c1)c1cccc(C)c1 (stereo not given)	.	.	.	.	/	/
Cc1ccc(NC(=O)c2cc(-c3ccco3)on2)cc1C	.	.	.	.	/	/
Clc1cc(-c2ccccc2)nc(-c2ccccc2)n1	.	30	.	.	17	29
O=C(NCCOc1ccccc1Cl)c1ncn[nH]1	.	30	.	.	.	.
Cc1ccc(OC(=O)c2sc(Cl)nc2C)cc1C	.	36	.	.	16	37
SMILES	MC4R ag barr	MC4R antag cAMP	NTR1 ag	AI-2 QS mod	cAMP nonselect	MC4R cAMP antag
Cc1cccc(C)c1NC(=O)COC(=O)CSc1nnc(N)s1	.	.	.	.	/	/
Clc1cccc(Oc2ncccn2)c1	.	31.4	.	.	.	.
O=C(/C=C/c1ccccc1Cl)NCCc1ccccc1	.	.	.	.	/	/
O=C(Nc1ccon1)Nc1ccccc1C(F)(F)F	.	.	.	.	/	/
COc1ccc(NC(=O)COC(=O)C2CC(=O)N(c3ccc(C)cc3)C2)cc1 (stereo not given)	.	41.5	.	/	.	.
COc1ccc(CC(=O)N(Cc2ccccc2)c2cccc(C)c2)cc1OC	.	.	.	.	/	/
O=C(COc1ccccc1F)Nc1ccc2[nH]c(=O)[nH]c2c1	.	.	.	.	/	/
NS(=O)(=O)c1ccc(NC(=O)COC(=O)COc2ccc3ccccc3c2)cc1	.	.	.	.	/	/
O=C(Cn1ncc(Cl)c(Cl)c1=O)NCC1CCCCC1	.	58	/	/	33	56
CCCN(CC(=O)Nc1ccccc1C)C(=O)CCN1C(=O)c2cccc([N+](=O)[O-])c2C1=O	.	29.7	.	.	21.4	32.9
OC(c1ccccc1)C(Nc1ccccn1)c1ccccc1 (stereo not given)	.	.	/	/	/	/
COc1ccc(OC)c(S(=O)(=O)ON2C(=O)c3ccccc3C2=O)c1	.	.	.	.	/	/
O=C(c1cccs1)N1CCCC(c2nc3c(nnn3Cc3ccccc3Cl)c(=O)[nH]2)C1 (stereo not given)	.	.	.	.	/	/
O=C(CCc1ccccc1)n1nc(-c2ccccc2)nc1NCc1ccco1	.	33	.	.	.	.
N/C(=N\OC(=O)c1ccc(Cl)c([N+](=O)[O-])c1)c1ccccc1	.	44	.	.	22	36
CCOc1ccc(OCCC(=O)Nc2cccc(S(=O)(=O)N3CCCC3)c2)cc1	.	.	.	/	/	/
COc1ccc(CN2CCN(S(=O)(=O)c3ccc(NC(C)=O)cc3)CC2)c(OC)c1OC	.	31	.	.	.	.
Brc1cc(-c2ccccc2)nc(-c2ccccc2)n1	.	36	.	.	18	36
N/C(=N\OC(=O)c1ccc(Cl)c([N+](=O)[O-])c1)c1ccccn1	.	48	.	.	28	40
CCC(=O)Nc1nnc(SCC(=O)N2c3ccccc3CC2C)s1 (stereo not given)	.	.	.	.	/	/
CCNC(=S)Nc1cc(OCC)c(NC(=O)c2cccs2)cc1OCC	.	.	/	.	/	/
N/C(=N\OC(=O)c1cc([N+](=O)[O-])ccc1Cl)c1cccnc1	.	62	.	.	18	47
COc1ccccc1N(C)S(=O)(=O)c1ccc(C(=O)N2CCCC(C(F)(F)F)C2)cc1 (stereo not given)	.	.	.	.	/	/
COc1cccc(NC(=O)CN(C)C(=O)c2cc(S(=O)(=O)Nc3ccccc3OC)ccc2C)c1	.	.	/	/	/	/
CC1CCN(c2nc(Cl)nc(Nc3ccc([N+](=O)[O-])cc3)n2)CC1	.	32	.	.	.	36
Cc1cccc(C)c1NC(=O)CCCSc1nnc(N)s1	.	32.8	.	.	.	.
